For test [1], the system named is ARPE-19. Nature of the test: Cytoprotective activity against human ARPE-19 cells assessed as reduction in all-trans-retinal induced cytotoxicity at 18 to 90 uM incubated for 6 hrs in presence of all-trans-retinal by CellTiter-Glo luminescent cell viability assay. The format is functional, cell-based. Conditions: dose microM 18-90, time 6.0 hrs.
Test [2] addresses Retinoid isomerohydrolase (Bos taurus, UniProt Q28175). Nature of the test: Inhibition of RPE65 in bovine RPE microsomes assessed as reduction in 11-cis-retinol production using all-trans-retinol as substrate pre-incubated with enzyme for 5 mins followed by further incubation with all-trans-retinol for 1 hr by normal phase HPLC analysis. Further details: species or system Retina, Microsome. The method, boiled down: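 All-trans-retinol added to the enzyme mixture and incubated 1 h at 37 °C. Quenched with methanol and extracted into hexane. Inhibition taken from the fall in 11-cis-retinol production.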

Test [3] addresses Retinoid isomerohydrolase (Bos taurus) (UniProt Q28175). The test is described as follows: Potency index, ratio of (R)-MB001 EC50 to test compound EC50 for inhibition of RPE65 in bovine RPE microsomes assessed as reduction in 11-cis-retinol production using all-trans-retinol as substrate pre-incubated with enzyme for 5 mins followed by further incubation with all-trans-retinol for 1 hr by normal phase HPLC analysis. Conditions: Retina, Microsome, time 65.0 min.

The subject of test [4] is ARPE-19. Nature of the test: Cytoprotective activity against human ARPE-19 cells assessed as reduction in all-trans-retinal induced cytotoxicity by measuring cell surveillance rate at 90 uM incubated for 6 hrs in presence of all-trans-retinal by CellTiter-Glo luminescent cell viability assay relative to control. The format is functional. The gist of the method: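 ARPE-19 (human RPE line) cells given test agent at 18, 45 or 90 μM together with all-trans-retinal 385 μM. Incubated 6 h at 37 °C, then viability read by CellTiter-Glo luminescence. Mean ±SE, n=3, t-test.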
Background: Cellular ATP, detected with luciferase, serves as a proxy for viable cell number.

As a reminder, the EC50 is the concentration at which the effect is half-maximal.

Calls of active or inactive are those of the source. The rule behind the calls is not given here.

Retinoid isomerohydrolase, sequence (Q28175 whole entry): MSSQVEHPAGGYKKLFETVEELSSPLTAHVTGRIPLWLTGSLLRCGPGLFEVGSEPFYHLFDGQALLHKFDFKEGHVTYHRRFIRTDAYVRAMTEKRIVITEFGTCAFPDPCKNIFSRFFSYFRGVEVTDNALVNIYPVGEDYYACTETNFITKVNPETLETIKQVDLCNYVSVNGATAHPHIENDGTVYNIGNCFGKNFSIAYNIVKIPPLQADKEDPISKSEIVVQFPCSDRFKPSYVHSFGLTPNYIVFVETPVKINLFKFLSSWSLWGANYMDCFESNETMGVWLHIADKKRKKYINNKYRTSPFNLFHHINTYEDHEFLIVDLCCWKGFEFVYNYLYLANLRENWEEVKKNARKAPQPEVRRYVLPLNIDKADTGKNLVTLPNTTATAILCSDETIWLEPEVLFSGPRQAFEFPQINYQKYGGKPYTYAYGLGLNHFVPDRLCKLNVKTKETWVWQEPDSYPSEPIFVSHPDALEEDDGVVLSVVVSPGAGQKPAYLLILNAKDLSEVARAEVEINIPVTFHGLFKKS
Retinoid isomerohydrolase (Bos taurus), sequence (Q28175 2-533 limits assumed): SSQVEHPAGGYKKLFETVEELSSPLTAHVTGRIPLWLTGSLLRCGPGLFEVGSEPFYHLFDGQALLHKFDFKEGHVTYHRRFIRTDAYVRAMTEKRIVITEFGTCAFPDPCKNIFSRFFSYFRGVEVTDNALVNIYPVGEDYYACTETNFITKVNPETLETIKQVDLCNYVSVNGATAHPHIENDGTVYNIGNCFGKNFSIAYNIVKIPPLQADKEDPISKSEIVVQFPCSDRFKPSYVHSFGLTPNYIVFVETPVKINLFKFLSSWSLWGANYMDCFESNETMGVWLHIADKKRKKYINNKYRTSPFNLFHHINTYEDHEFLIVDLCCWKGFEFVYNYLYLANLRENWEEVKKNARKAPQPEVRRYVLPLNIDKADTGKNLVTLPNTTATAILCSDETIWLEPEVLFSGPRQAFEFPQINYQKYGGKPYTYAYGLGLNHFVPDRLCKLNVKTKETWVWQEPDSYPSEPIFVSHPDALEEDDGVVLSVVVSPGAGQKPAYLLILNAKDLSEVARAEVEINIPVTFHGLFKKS

`CC1=C(COc2cccc([C@H](O)CCN)c2)C(C)(C)CCC1`: in the test with ARPE-19 [1], the result was Active. Also, the EC50 in test [2] stood at 323 nM.

Turning to `NCCC(O)c1cccc(OCC(CCCF)CCCF)c1` (racemic) [listing 1 of 2 here], the EC50 in test [2] stood at 166 nM.

Regarding `NCCC(O)c1cccc(OCC(CCCF)CCCF)c1` (racemic) [listing 2 of 2 here], the result in the test on ARPE-19 [1] was Active. The Ratio EC50 in test [3] was 2.

With `NCCC(O)c1cccc(OCC(CCCF)CCCF)c1` (stereo in doubt; 14) [listing 1 of 2 here], in the test with ARPE-19 [4], the Activity amounted to 100%. Also, the EC50 in test [2] came out at 196 nM.

Take `NCCC(O)c1cccc(OCC(CCCF)CCCF)c1` (stereo in doubt; 14) [listing 2 of 2 here]: in the test with ARPE-19 [1], the result was Active. The Ratio EC50 in test [3] is 2.

The values are drawn from ChEMBL document CHEMBL4665714 (Bioorg Med Chem Lett, 2020).
